Key:
[1] = test system: Human immunodeficiency virus 1; experiment: Antiviral activity against Human immunodeficiency virus 1 NL4-3 infected in human MT4 cells assessed as protection against virus-induced cytopathic effect after 2 days by bright-glo luciferase reporter gene assay; type: functional, organism-based
Procedure, shortened: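 MT-4 cells are infected with 200 TCID50 of HIV-1 NL4-3 over a range of compound concentrations, allowing multiple rounds of infection. After two days the medium is removed and Bright-Glo luminescence is read. […] At least triplicate; mean ± SD of at least two parallel tests.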

[2] = test system: MT4; experiment: Cytotoxicity against human MT4 cells assessed as reduction in cell viability after 24 hrs by CytoTox-Glo cytotoxicity assay; type: cell-based; conditions: mt4, 24 h
Procedure, shortened: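 Uninfected MT-4 cells were cultured for 1 day with various compound concentrations, in parallel with the antiviral assays. Percent viable cells was read by the CytoTox-Glo kit following the manufacturer's protocol. […] Each value was run in at least triplicate and averaged from at least four independent experiments.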

[3] = Selectivity index, ratio of CC50 for human MT4 cells to EC50 for Human immunodeficiency virus 1 NL4-3 infected in human MT4 cells; type: toxicity, cell-based; conditions: read-out: Ratio CC50/EC50
Procedure, shortened: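 SI is CC50/EC50, both measured in MT-4 cells. For EC50, 200 TCID50 of NL4-3 infected MT-4 cells over multiple rounds in the presence of various compound concentrations. […] CC50 came from a 1-day CytoTox-Glo viability assay on uninfected cells.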

[4] = test system: Human immunodeficiency virus 1; experiment: Antiviral activity against ENV pseudotyped HIV1 B41 infected in human U87 cells expressing CD4/CCR5 measured after 48 hrs by luciferase reporter gene assay; type: functional, organism-based; conditions: Human immunodeficiency virus 1, B41, U-87 MG
Procedure, shortened: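 Early-stage single-round assay. U87.CD4.CCR5 target cells, 1.2×10^4 cells/well, are seeded and left 24 h at 37°C. Single-round HIV-1 B41 Env-pseudotyped firefly luciferase virus, produced in HEK293T without compound, is mixed with compound or DMSO vehicle and added to the cells. After 48 h at 37°C the cells are lysed, freeze-thawed and read for luciferase. IC50 from 3 parallel tests.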

[5] = test system: Human immunodeficiency virus 1; experiment: Antiviral activity against ENV pseudotyped HIV1 B41 infected in human U87 cells expressing CD4/CCR5 pretreated with virus for 72 hrs followed by infection of cells measured after 48 hrs by luciferase reporter gene assay; type: functional, organism-based; conditions: Human immunodeficiency virus 1, B41, U-87 MG
Procedure, shortened: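 Late-stage assay. B41 Env-pseudotyped luciferase viruses are produced in 293T cells with compound (100 μM to 0.01 μM, equal DMSO) or DMSO vehicle for 72 h at 37°C. Supernatants are clarified, filtered, freeze-thawed once, diluted ten-fold and used to infect U87.CD4.CCR5 cells for 48 h at 37°C. Lysate luciferase is normalized to virus made in vehicle-treated cells.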

[6] = test system: U-87 MG; experiment: Cytotoxicity against human U87 cells expressing CD4/CCR5; type: cell-based; conditions: u-87mg atcc
[7] = target: T1, Structural capsid protein (Human immunodeficiency virus 1, UniProt Q76129); experiment: Binding affinity to HIV1 NL4-3 N-terminal domain capsid protein by surface plasmon resonance
T1 sequence (Q76129 whole entry, the tested form may be a part): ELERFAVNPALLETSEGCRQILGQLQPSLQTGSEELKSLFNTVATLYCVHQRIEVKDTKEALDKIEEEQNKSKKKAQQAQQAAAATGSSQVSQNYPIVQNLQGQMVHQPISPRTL
Procedure, shortened: (§1)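 SPR at 25°C. HIV-1 NL4-3 CA constructs are amine-coupled at 100 µg/ml in 10 mM sodium acetate, pH 5.0, onto an EDC/sulfo-NHS-activated GLH chip, then ethanolamine-capped. Compound serial dilutions in PBS, 3% DMSO, 0.005% polysorbate 20, pH 7.4 are injected at 100 µl/min with 1 min association and up to 5 min dissociation. Reference-subtracted; KD by equilibrium analysis, at least three experiments.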

[8] = target: T1, Structural capsid protein; experiment: Binding affinity to HIV1 NL4-3 monomeric capsid protein by surface plasmon resonance; procedure, shortened: as §1
[9] = target: T1, Structural capsid protein; experiment: Binding affinity to HIV1 NL4-3 hexameric capsid protein by surface plasmon resonance; procedure, shortened: as §1
[10] = Therapeutic index, ratio of CC50 for human U87 cells to IC50 for ENV pseudotyped HIV1 B41 infected in human U87 cells expressing CD4/CCR5; type: toxicity, cell-based; conditions: read-out: Ratio CC50/IC50
[11] = test system: Human immunodeficiency virus 1; experiment: Antiviral activity against Human immunodeficiency virus 1 NL4-3 infected in human MT2 cells measured 4 to 5 days post infection by luciferase reporter gene assay; type: functional, organism-based; conditions: Human immunodeficiency virus 1, NL4-3, MT2
[12] = Cytotoxicity against human MT2 cells after 4 days by XTT assay; type: cell-based
[13] = test system: Human immunodeficiency virus 1; experiment: Antiviral activity against Human immunodeficiency virus 1 3B infected in human MT4 cells assessed as inhibition of virus-induced cytopathic effect at 2 uM after 5 days by CellTiter-Glo assay relative to control; type: functional; conditions: MT4, 120 h
[14] = Human immunodeficiency virus 1, NL4-3, MT4, 48 h, read-out: EC50

Row | SMILES | EC50 [1, 14] [µM] | CC50 ([2]; read-out: CC50) [µM] | selectivity ratio [3] | further results
1 | COc1ccc(N(C)C(=O)[C@H](Cc2ccccc2)NC(=O)c2cn(-c3ccc4c(c3)OCO4)nn2)cc1 | 14.9 | > 20 | > 1.34 | 
2 | COc1ccc(N(C)C(=O)[C@H](Cc2ccccc2)NC(=O)c2cn(Cc3ccc(C#N)cc3)nn2)cc1 | 8.98 | > 21.5 | > 2.4 | 
3 | COc1ccc(N(C)C(=O)[C@H](Cc2ccccc2)NC(=O)c2cn(Cc3ccccc3C)nn2)cc1 | 8 | > 20.7 | > 2.58 | 
4 | COc1ccc(N(C)C(=O)[C@H](Cc2ccccc2)NC(=O)c2cn(Cc3cccc(Cl)c3)nn2)cc1 |  |  |  | EC50 ([1]; mt4): Not Active; CC50 [2]: Not Active
5 | COc1ccc(N(C)C(=O)[C@H](Cc2ccccc2)NC(=O)c2cn(Cc3ccc(C)cc3)nn2)cc1 |  |  |  | EC50 ([1]; mt4): Not Active; CC50 [2]: Not Active
6 | COc1ccc(N(C)C(=O)[C@H](Cc2ccccc2)NC(=O)c2cn(Cc3ccccc3[N+](=O)[O-])nn2)cc1 | 10.2 | > 19.4 | > 1.91 | 
7 | COc1ccc(N(C)C(=O)[C@H](Cc2ccccc2)NC(=O)c2cn(CS(=O)(=O)c3ccccc3)nn2)cc1 |  | > 18.7 |  | EC50 ([1]; mt4): Not Active
8 | COc1ccc(N(C)C(=O)[C@H](Cc2ccccc2)NC(=O)c2cn(Cc3cccc4ccccc34)nn2)cc1 | > 19.2 | > 19.2 |  | 
9 | COC(=O)c1cccc(-n2cc(C(=O)N[C@@H](Cc3ccccc3)C(=O)N(C)c3ccc(OC)cc3)nn2)c1 | 6.91 | > 19.5 | > 2.82 | 
10 | Cc1[nH]c2ccccc2c1CC(=O)N[C@@H](Cc1ccccc1)C(=O)N(C)c1ccccc1 | 5.95 | > 70.5 |  | IC50 [4]: 0.1 µM; IC50 [5]: 8.3 µM; CC50 [6]: 73 µM
11 | COc1ccc(N(C)C(=O)[C@H](Cc2ccccc2)NC(=O)c2cn(Cc3cccc(C#N)c3)nn2)cc1 | 9.11 | > 21.5 | > 2.36 | 
12 | COc1ccc(N(C)C(=O)[C@H](Cc2ccccc2)NC(=O)c2cn(C3CC(n4cc(C)c(=O)[nH]c4=O)OC3CO)nn2)cc1 (some centres not stated) | 10.5 | > 16.6 | > 1.59 | 
13 | COc1ccc(N(C)C(=O)[C@H](Cc2ccccc2)NC(=O)c2cn(CSc3ccccc3)nn2)cc1 |  |  |  | EC50 ([1]; mt4): Not Active; CC50 [2]: Not Active
14 | COc1ccc(N(C)C(=O)[C@H](Cc2ccccc2)NC(=O)c2cn(Cc3ccc4ccccc4c3)nn2)cc1 | 4.33 | > 57.7 | > 13.3 | Kd [7]: 32.7 µM; Kd [8]: 14 µM; Kd [9]: 11 µM; IC50 [4]: 7 µM; IC50 [5]: 31 µM; CC50 [6]: 54.8 µM; selectivity ratio [10]: 2.8
15 | COc1ccc(N(C)C(=O)[C@H](Cc2ccccc2)NC(=O)c2cn(Cc3cccc(C)c3)nn2)cc1 |  |  |  | EC50 ([1]; mt4): Not Active; CC50 [2]: Not Active
16 | COc1ccc(N(C)C(=O)[C@H](Cc2ccccc2)NC(=O)c2cn(Cc3ccccc3C#N)nn2)cc1 | > 21.5 | > 21.5 |  | 
17 | COc1ccc(N(C)C(=O)[C@H](Cc2ccccc2)NC(=O)c2cn(C[S+]([O-])c3ccccc3)nn2)cc1 (some centres not stated) | 6.65 | > 19.3 | > 2.91 | Kd [7]: 28.2 µM; Kd [8]: 12.7 µM; Kd [9]: 93.3 µM
18 | COc1ccc(N(C)C(=O)[C@H](Cc2ccccc2)NC(=O)c2cn(Cc3ccc([N+](=O)[O-])cc3)nn2)cc1 | > 19.4 | > 19.4 |  | 
19 | COc1ccc(N(C)C(=O)[C@H](Cc2ccccc2)NC(=O)c2cn(Cc3ccc(Cl)cc3)nn2)cc1 | > 19.8 | > 19.8 |  | 
20 | COc1ccc(N(C)C(=O)[C@H](Cc2ccccc2)NC(=O)NS(=O)(=O)N2CCCc3ccccc32)cc1 |  |  |  | EC50 [11]: 0.11 µM; CC50 at 96 h [12]: 33.3 µM
21 | COc1ccc(N(C)C(=O)[C@H](Cc2ccccc2)NC(=O)c2cn(Cc3cccc([N+](=O)[O-])c3)nn2)cc1 |  |  |  | EC50 ([1]; mt4): Not Active; CC50 [2]: Not Active
22 | COc1ccc(N(C)C(=O)[C@H](Cc2ccccc2)NC(=O)Cn2nc(C(F)(F)F)c3c2CCCC3)cc1 |  |  |  | inhibition at 2 µM [13]: 100%
23 | COc1ccc(N(C)C(=O)[C@H](Cc2ccccc2)NC(=O)c2cn(Cc3ccccc3Cl)nn2)cc1 | > 19.8 | > 19.8 |  | 
